Test results reported in the array DNA melting data of Ke et al. (doi:10.1101/2024.01.08.574731).

Experiments:
[1] = melting temperature; fluorescence melt of hairpins on a sequencing array, two-state fit, raised by 9.35 °C to match UV melts; settings: sodium 0.088 M
How it was run: (§1)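 Library hairpins on a sequenced MiSeq flow cell carried annealed Cy3 and quencher oligos, and their Cy3 fluorescence was imaged in 50 mM Na-HEPES pH 8.0 with 25 mM NaCl, in 2.5 °C steps up to 60 °C. Signals were normalised to Cy3 before quenching and to control constructs. Melting temperature and folding enthalpy were obtained from bootstrapped two-state fits, combined by inverse-variance weighting across four replicates, and the fitted temperatures were then raised by 9.35 °C to match UV melts.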

[2] = folding enthalpy; higher = less favourable; fluorescence melt of hairpins on a sequencing array, two-state fit; settings: sodium 0.088 M
How it was run: as §1

## GGAGTGGGAAACCGCTCC ((((.((....)).))))
[1]
  Tm: 57.8 °C
[2]
  folding enthalpy: -44.3 kcal/mol

## AATCGGAAACGATT (((((....)))))
[1]
  Tm: 44.5 °C
[2]
  folding enthalpy: -22.9 kcal/mol

## GCCAGGCCGAAAGGCGGC (((..(((....))))))
[1]
  Tm: 64.9 °C
[2]
  folding enthalpy: -18.4 kcal/mol

## GGTACGGAAACGTACC ((((((....))))))
[1]
  Tm: 65.8 °C
[2]
  folding enthalpy: -37.8 kcal/mol

## GTTAAGCGAAAGCTAAAC (((.(((....))).)))
[1]
  Tm: 41.5 °C
[2]
  folding enthalpy: -19.9 kcal/mol

## GTCTTTCGAAAGAACGAC (((.(((....))).)))
[1]
  Tm: 41 °C
[2]
  folding enthalpy: -40.9 kcal/mol

## GACCTACGAAAGTAGTC (((.(((....))))))
[1]
  Tm: 42.1 °C
[2]
  folding enthalpy: -17.3 kcal/mol

## GCCCCAGGAAACCAGGGC ((((..(....)..))))
[1]
  Tm: 45.6 °C
[2]
  folding enthalpy: -23.4 kcal/mol

## GATCAATACCTTGATC ((((((....))))))
[1]
  Tm: 46.5 °C
[2]
  folding enthalpy: -34 kcal/mol

## GCTGACGAAAGTCCAAGC ((((((....)))..)))
[1]
  Tm: 43.5 °C
[2]
  folding enthalpy: -16.5 kcal/mol

## GGATACGAAAGTATATCC ((((((....)))..)))
[1]
  Tm: 34.5 °C
[2]
  folding enthalpy: -18.3 kcal/mol

## GTGTGTCGAAAGACCCAC (((.(((....))).)))
[1]
  Tm: 49.4 °C
[2]
  folding enthalpy: -29 kcal/mol

## GATCAGCAACCTGATC ((((((....))))))
[1]
  Tm: 46.2 °C
[2]
  folding enthalpy: -33 kcal/mol

## GTGATGGCGAAAGCCCAC (((..(((....))))))
[1]
  Tm: 41.2 °C
[2]
  folding enthalpy: -14.6 kcal/mol

## GCCCAAGCGAAAGCTGGC (((..(((....))))))
[1]
  Tm: 53.6 °C
[2]
  folding enthalpy: -17.6 kcal/mol

## GGTCTCACGAAAGTGACC (((..(((....))))))
[1]
  Tm: 37.9 °C
[2]
  folding enthalpy: -14.5 kcal/mol

## GAAGGCCGAAAGGCGTTC (((.(((....))).)))
[1]
  Tm: 57 °C
[2]
  folding enthalpy: -26.3 kcal/mol

## GGCCCTCGAAAGAGGCC (((.(((....))))))
[1]
  Tm: 58.4 °C
[2]
  folding enthalpy: -21.3 kcal/mol

## GGAGCGGGAAACCGTTCC (((.(((....))).)))
[1]
  Tm: 54.9 °C
[2]
  folding enthalpy: -38.4 kcal/mol

## GATCACGAAAGTGATATC ((((((....)))..)))
[1]
  Tm: 50.5 °C
[2]
  folding enthalpy: -17.3 kcal/mol

## GGCTCCGAAAGGAGCGCC ((((((....)))..)))
[1]
  Tm: 68.6 °C
[2]
  folding enthalpy: -6.52 kcal/mol

## GGGGTATCGAAAGATCCC (((..(((....))))))
[1]
  Tm: 50.4 °C
[2]
  folding enthalpy: -22.4 kcal/mol

## GTTGGCCGAAAGGCGAAC (((.(((....))).)))
[1]
  Tm: 57.4 °C
[2]
  folding enthalpy: -26.6 kcal/mol

## TCGCTGAAAAGCGA (((((....)))))
[1]
  Tm: 68.8 °C
[2]
  folding enthalpy: -17.4 kcal/mol

## GCGGGCTCCCGC ((((....))))
[1]
  Tm: 66 °C
[2]
  folding enthalpy: -23.8 kcal/mol

## GCCCGCGAAAGCGTAGGC ((((((....)))..)))
[1]
  Tm: 62.4 °C
[2]
  folding enthalpy: -22.3 kcal/mol

## GGCGTCGAAAGACCCGCC ((((((....)))..)))
[1]
  Tm: 55.3 °C
[2]
  folding enthalpy: -17.5 kcal/mol

## GGGATTGGAAACAGTCCC ((((.((....)).))))
[1]
  Tm: 48.8 °C
[2]
  folding enthalpy: -31.5 kcal/mol

## GATCCATGACTGGATC ((((((....))))))
[1]
  Tm: 48.6 °C
[2]
  folding enthalpy: -35.5 kcal/mol

## GTCACTCCGAAAGGAGAC (((..(((....))))))
[1]
  Tm: 31.6 °C
[2]
  folding enthalpy: -8.95 kcal/mol

## GTCGCCGCGAAAGCGGAC (((..(((....))))))
[1]
  Tm: 32.8 °C
[2]
  folding enthalpy: -6.08 kcal/mol

## GCGGGAAGCCGC ((((....))))
[1]
  Tm: 61.6 °C
[2]
  folding enthalpy: -18.4 kcal/mol

## GCAGGTGGAAACGCCTGC (((((.(....).)))))
[1]
  Tm: 61.8 °C
[2]
  folding enthalpy: -46.6 kcal/mol

## GGTACTGGAAACAGTGTC (..((((....))))..)
[1]
  Tm: 28.9 °C
[2]
  folding enthalpy: -13.9 kcal/mol

## GACTCACGAAAGTGCGTC (((.(((....))).)))
[1]
  Tm: 50.6 °C
[2]
  folding enthalpy: -32.8 kcal/mol

## GAGACACGAAAGTGACTC (((.(((....))).)))
[1]
  Tm: 55.6 °C
[2]
  folding enthalpy: -36 kcal/mol

## GCGTGCGCGAAAGCGCGC (((..(((....))))))
[1]
  Tm: 65.1 °C
[2]
  folding enthalpy: -6.87 kcal/mol

## GTTCCTCGAAAGAGCAAC (((.(((....))).)))
[1]
  Tm: 29.4 °C
[2]
  folding enthalpy: -14.3 kcal/mol

## GGGGAAGCGAAAGCTCCC (((..(((....))))))
[1]
  Tm: 59.8 °C
[2]
  folding enthalpy: -17.8 kcal/mol

## GACCTGGGAAACTAGGTC (((((.(....).)))))
[1]
  Tm: 50.1 °C
[2]
  folding enthalpy: -42.5 kcal/mol

## GCTTGACGAAAGTCGAGC (((.(((....))).)))
[1]
  Tm: 63.1 °C
[2]
  folding enthalpy: -39 kcal/mol

## TACGGGAAACCGTA (((((....)))))
[1]
  Tm: 48.5 °C
[2]
  folding enthalpy: -15.8 kcal/mol

## GGATCGACGAAAGTCTCC (((..(((....))))))
[1]
  Tm: 27.9 °C
[2]
  folding enthalpy: -10.6 kcal/mol

## GATCGACGTCTCGATC ((((((....))))))
[1]
  Tm: 50 °C
[2]
  folding enthalpy: -42.3 kcal/mol

## GTCATCGGAAACAATGAC (((((.(....).)))))
[1]
  Tm: 36.1 °C
[2]
  folding enthalpy: -28 kcal/mol

## GATGCAGGAAACTACATC ((((.((....)).))))
[1]
  Tm: 36.4 °C
[2]
  folding enthalpy: -30.7 kcal/mol

## GCTCGCGAAAGCGTAAGC ((((((....)))..)))
[1]
  Tm: 51.3 °C
[2]
  folding enthalpy: -13.4 kcal/mol

## GCTCTGCGAAAGCGTAGC (((..((....))..)))
[1]
  Tm: 38.2 °C
[2]
  folding enthalpy: -17.6 kcal/mol

## GATCTAGTGCTAGATC ((((((....))))))
[1]
  Tm: 44.3 °C
[2]
  folding enthalpy: -31.1 kcal/mol

## GATTCGGGAAACCGAACC (.(((((....))))).)
[1]
  Tm: 40.2 °C
[2]
  folding enthalpy: -13.7 kcal/mol

## GTACAGGGAAACCTGCAC ((.((((....)))).))
[1]
  Tm: 39.7 °C
[2]
  folding enthalpy: -22.4 kcal/mol

## GATATGGGAAACCATGTC ((.((((....)))).))
[1]
  Tm: 41.8 °C
[2]
  folding enthalpy: -29 kcal/mol

## CGCACGGAAACGTGGGCG ((((((....)))..)))
[1]
  Tm: 56.3 °C
[2]
  folding enthalpy: -12.8 kcal/mol

## CTATCGAAAGATAG (((((....)))))
[1]
  Tm: 47.1 °C
[2]
  folding enthalpy: -21.7 kcal/mol

## GGCGCCGAAAGGCCAGCC ((((((....)))..)))
[1]
  Tm: 61 °C
[2]
  folding enthalpy: -21.1 kcal/mol

## GACAACCGAAAGGTGTC (((.(((....))))))
[1]
  Tm: 53.9 °C
[2]
  folding enthalpy: -24.8 kcal/mol

## GTAGCTCGAAAGAGTTAC (((.(((....))).)))
[1]
  Tm: 50.6 °C
[2]
  folding enthalpy: -33.6 kcal/mol

## CGCCGCGGAAACGCGCG (((.(((....))))))
[1]
  Tm: 66.6 °C
[2]
  folding enthalpy: -16.6 kcal/mol

## GCGTCTCACGC ((((...))))
[1]
  Tm: 56.4 °C
[2]
  folding enthalpy: -23.4 kcal/mol

## GCTCTCGAAAGAGCTAGC ((((((....)))..)))
[1]
  Tm: 50.3 °C
[2]
  folding enthalpy: -15.5 kcal/mol

## GTCGGTCCGAAAGGAGAC (((..(((....))))))
[1]
  Tm: 36 °C
[2]
  folding enthalpy: -15 kcal/mol

## GGACCCGGAAACAGGTCC (((((.(....).)))))
[1]
  Tm: 49.4 °C
[2]
  folding enthalpy: -39.7 kcal/mol

## GACCAGGGAAACTTGGTC (((((.(....).)))))
[1]
  Tm: 47.8 °C
[2]
  folding enthalpy: -37.8 kcal/mol

## GTGGAGCCGAAAGGCCAC (((..(((....))))))
[1]
  Tm: 50.5 °C
[2]
  folding enthalpy: -13.7 kcal/mol

## GTCTTGGGAAACCAAGGC (.(((((....))))).)
[1]
  Tm: 51 °C
[2]
  folding enthalpy: -24.4 kcal/mol

## GTTGACCGAAAGGTAAC (((.(((....))))))
[1]
  Tm: 38.1 °C
[2]
  folding enthalpy: -16.4 kcal/mol

## GGCATCGAAAGATGAGCC ((((((....)))..)))
[1]
  Tm: 44.1 °C
[2]
  folding enthalpy: -17 kcal/mol

## GGATGGGGAAACCCATTC (.(((((....))))).)
[1]
  Tm: 47.5 °C
[2]
  folding enthalpy: -22 kcal/mol

## GCCAAGCGAAAGCCTAGC ((.(.((....)).).))
[1]
  Tm: 31.2 °C
[2]
  folding enthalpy: -9.82 kcal/mol
